Measured values collected from several papers.
Protocols differ between the studies behind these lines. Values after ≈ are worked out from the molar mass of the structure shown.
Organism: Micrococcus luteus

SMILES | observed | technique | strain | concentration | time | endpoint | result
C/C=C(\C)c1cc(O)c(C)c(OC(=O)c2c(C)c(Cl)c(O)c(Cl)c2O)c1 | microbial growth | broth dilution | ML01 |  |  | MIC | 4 µg/mL
O=C1NN=C(N=Cc2ccccc2O)C1=NNn1c(-c2ccccc2)nc2ccccc2c1=O | microbial growth | broth dilution |  |  | 24 h | MIC | 55.4 µM
O=C(O)CN1C(=O)/C(=C/c2ccc(-c3ccc(N(c4ccccc4)c4ccccc4)cc3)c3ccccc23)SC1=S | microbial killing | broth dilution | ATCC10240 |  |  | MBC | 62.5 µg/mL (≈ 109 µM)
O=C1NN=C(N=Cc2ccc(O)c(O)c2)C1=NNn1c(-c2ccccc2)nc2ccccc2c1=O | microbial growth | broth dilution |  |  | 24 h | MIC | 53.5 µM
O=C(O)c1cn(C2CC2)c2cc(N3CCNCC3)c(F)cc2c1=O | microbial growth | disc diffusion |  | 100 µg/mL | 24 h | inhibition zone | 25 mm
CC1=NN(CNc2c(O)c(S(=O)(=O)O)cc3ccccc23)C(=O)C1=NNn1c(-c2ccccc2)nc2ccccc2c1=O | microbial growth | broth dilution |  |  | 24 h | MIC | 83.7 µM
CN[C@H](CC(C)C)C(=O)N[C@H]1C(=O)N[C@@H](CC(N)=O)C(=O)N[C@H]2C(=O)N[C@H]3C(=O)N[C@H](C(=O)N[C@H](C(=O)O)c4cc(O)cc(O)c4-c4cc3ccc4O)[C@H](O)c3ccc(c(Cl)c3)Oc3cc2cc(c3O[C@@H]2O[C@H](CO)[C@@H](O)[C@H](O)[C@H]2O[C@H]2C[C@](C)(N)[C@H](O)[C@H](C)O2)Oc2ccc(cc2Cl)[C@H]1O | microbial growth | broth dilution | ATCC10240 |  |  | MIC | 0.12 µg/mL
CC1(C)S[C@@H]2[C@H](NC(=O)[C@H](N)c3ccccc3)C(=O)N2[C@H]1C(=O)O | microbial growth | agar dilution | ATCC10240 | 26.93 µM |  | inhibition | 100%
CN[C@H](CC(C)C)C(=O)N[C@H]1C(=O)N[C@@H](CC(N)=O)C(=O)N[C@H]2C(=O)N[C@H]3C(=O)N[C@H](C(=O)N[C@H](C(=O)O)c4cc(O)cc(O)c4-c4cc3ccc4O)[C@H](O)c3ccc(c(Cl)c3)Oc3cc2cc(c3O[C@@H]2O[C@H](CO)[C@@H](O)[C@H](O)[C@H]2O[C@H]2C[C@](C)(N)[C@H](O)[C@H](C)O2)Oc2ccc(cc2Cl)[C@H]1O | microbial growth | broth dilution | ML01 |  |  | MIC | 0.13 µg/mL
